Results published in publication PMC10407542 (The Innovation, 2023).

What was measured:
[1] = system: S.aureus infected skin wound; assay: In vivo anti-infection study, S.aureus infected full-thickness wound model; design: species or system rat; details: SD rats, early stages, n = 5
How it was run: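 Rats bearing S. aureus-infected skin wounds were given PBS (control) or test compound. Wound beds were inspected visually for yellow pus in the early stages. Infection was confirmed by agar plate counts of tissue exudate from wound sites on day 3. Wound healing and wound size were followed over time. Mean ± SD, n = 5.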

S. aureus biofilm = assay: Activity against mature S. aureus biofilm; type: cell-based, Staphylococcus aureus; details: treatment for 8 h

For N3-Arg-Trp-Arg-Trp-Arg-Trp-NH2 [AMP], the “pyogenic infection (yellow pus) on the infected wound bed” value [1] was “not observed” and the “minimum eradication biofilm concentration” value (S. aureus biofilm) was 1,280 μmol L^−1.
